Assay results reported in publication PMC6331054 (Bioorganic & medicinal chemistry, 2018).

Experiments:
[1] = target: T1, RALDH2 activity in chick choroid cytosol fractions (Gallus gallus, UniProt O93344); assay type: biochemical
T1 sequence (O93344 1-518): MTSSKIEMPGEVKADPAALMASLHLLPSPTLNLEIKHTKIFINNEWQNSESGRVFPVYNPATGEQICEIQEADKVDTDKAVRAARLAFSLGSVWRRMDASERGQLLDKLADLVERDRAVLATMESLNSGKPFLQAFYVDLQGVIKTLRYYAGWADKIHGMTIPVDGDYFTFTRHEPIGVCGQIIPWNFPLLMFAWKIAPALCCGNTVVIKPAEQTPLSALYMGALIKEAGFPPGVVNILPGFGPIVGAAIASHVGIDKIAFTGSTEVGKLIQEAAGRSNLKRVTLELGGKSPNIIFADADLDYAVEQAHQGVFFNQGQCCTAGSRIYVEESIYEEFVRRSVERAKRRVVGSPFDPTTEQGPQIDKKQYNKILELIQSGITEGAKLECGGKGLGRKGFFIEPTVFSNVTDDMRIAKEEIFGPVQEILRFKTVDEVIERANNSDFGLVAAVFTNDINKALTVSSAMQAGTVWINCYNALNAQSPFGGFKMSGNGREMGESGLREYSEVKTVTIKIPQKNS
Method in brief: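 Choroidal cytosol from control and 4-day recovering chick eyes was pre-incubated 20 min at 37°C with test compound (0–6 μM) or DMSO. Reaction was started with NAD+ (4 mM) and all-trans-retinaldehyde (25 μM), run 30 min at 37°C under dim red light, stopped with ice and methanol. ATRA was quantified by HPLC.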

[2] = Stability of DAR on storage and under assay conditions; assay type: physicochemical
[3] = target: T2, RALDH2 activity (ATRA synthesis) in living intact chick choroids (Gallus gallus, UniProt O93344); experiment: RALDH2 activity after incubation of living, intact choroids in organ culture; assay type: cell-based; details: organ culture 24 hrs
T2 sequence (O93344 1-518): T1 sequence (O93344 1-518)
Method in brief: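 Choroids from 4-day recovering or contralateral control eyes of male White Leghorn chicks (8 mm posterior punch) were cultured one per well in N2 medium with test compound (methods: 0.01–5 μM; legend: 0.01–10 μM) or DMSO for 24 hrs at 37°C, 5% CO2. Cytosol (100,000g, 1 hr) was incubated with NAD+ and 25 μM all-trans-retinaldehyde for 30 min at 37°C, with methanol stop and HPLC quantification of ATRA.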

[4] = target: T3, recombinant chicken RALDH2 (Gallus gallus, UniProt O93344); experiment: Fluorescence-based NADH assay of RALDH activity with retinaldehyde as substrate; assay type: biochemical
T3 sequence (O93344 1-518): T1 sequence (O93344 1-518)

[5] = target: T4, recombinant human mitochondrial ALDH2 (hALDH2) (Homo sapiens, UniProt P05091); assay type: biochemical; details: read-out: KI (Morrison); Morrison equation; ALDH2 4.43 μM
T4 sequence (P05091 18-517): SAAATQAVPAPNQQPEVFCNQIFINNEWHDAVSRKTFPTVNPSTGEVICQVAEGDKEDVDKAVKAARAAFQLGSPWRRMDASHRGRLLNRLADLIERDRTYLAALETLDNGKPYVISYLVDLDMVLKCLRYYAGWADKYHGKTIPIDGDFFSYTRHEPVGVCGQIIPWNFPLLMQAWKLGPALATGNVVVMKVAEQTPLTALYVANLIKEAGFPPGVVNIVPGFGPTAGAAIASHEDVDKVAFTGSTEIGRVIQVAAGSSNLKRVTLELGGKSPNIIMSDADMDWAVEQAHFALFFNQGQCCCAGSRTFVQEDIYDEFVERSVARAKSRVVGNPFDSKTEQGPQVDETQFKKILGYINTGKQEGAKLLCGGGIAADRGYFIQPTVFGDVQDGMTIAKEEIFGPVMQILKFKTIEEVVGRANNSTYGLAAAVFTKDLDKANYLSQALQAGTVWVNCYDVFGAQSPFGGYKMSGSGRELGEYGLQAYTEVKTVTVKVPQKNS
Method in brief: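 Cobalt-purified recombinant hALDH2 (4.5 μM in Hepes pH 8.5/KCl/EDTA dialysis buffer plus 1 mM TCEP) in 20 mM Hepes pH 8.3, 150 mM KCl, 1 mM EDTA, 2 mM DTT, 5 mM propionaldehyde, 25°C. Pre-incubation 20 min–1 hr with test compound (1–100 μM final) or DMSO; NAD+ (5 mM final) started reaction; NADH at 340 nm for 5 min. KI by Morrison equation; triplicates, 3–5 experiments.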

Compound	IC50 [1]	inhibition of RALDH2 activity in control choroid lysates ([1]; 0.10 – 6 μM DAR, 20 min pre-incubation at 37°C, control eyes, vs vehicle)	light stability ([2]; ambient light)	stability under assay conditions ([2]; dark, 25°C and 37°C)	storage stability ([2]; stored in the dark and at −80°)	effect on ATRA synthesis in living, intact choroids from control eyes [3]	Protection of RALDH2 activity by all-trans-retinaldehyde in the pre-incubation ([4]; 250 nM DAR + 250 μM RAL)	RALDH2 activity at enzyme concentrations below the DAR concentration ([4]; DAR 150 nM, RALDH2 46 – 91 nM)	Ki [5]
CC1=C(/C=C/C(C)=C/C=C/C(C)=C/C(=O)C(Cl)Cl)C(C)(C)CCC1 [DAR, (3E,5E,7E,9E)-1,1-dichloro-4,8-dimethyl-10-(2,6,6-trimethylcyclohex-1-en-1-yl)deca-3,5,7,9-tetraen-2-one]	20.7 nM	92 – 99%	prone to photoisomerization	at least three days	at least three months	no significant effect	No protection	completely inhibited	> 100000 nM
O=C(NCCCCCCCCNC(=O)C(Cl)Cl)C(Cl)Cl [WIN 18446, reference compound]	–	–	–	–	–	no significant effect	–	–	–
